Paper PMC4610013 (Science Advances, 2015)

Experiments:
blood-brain barrier = experiment: Contrast-enhanced MRI of BBB integrity; assay type: in vivo, mouse; settings: wild-type mice, tail-vein injection, 7-T T1-weighted MRI over 20 min, n = 4
How it was run: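 Mice received targeting or nontargeting siRNA (20 μg complexed with in vivo-jetPEI in 10% glucose, 15 min at room temperature). On a 7-T small-animal MRI, scans ran before and after tail-vein 100 μl of 1:3-diluted Gd-DTPA (0.5 M stock), monitored 20 min. Settings: TR/TE 500/2.7 ms, 30° flip angle, 8 repetitions. Hippocampal bolus-chase clearance was analysed blind to treatment.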

claudin-5 and occludin = experiment: Tight junction protein levels after Aβ treatment; assay type: cell-based, mouse; settings: brain endothelial cells, increasing doses, 12 hours after treatment, Western blot
How it was run: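 Bend.3 mouse brain endothelial cells were grown in DMEM with 20% FCS and 2 mM sodium pyruvate at 37°C, 5% CO2. They were exposed 12 h to increasing concentrations of Aβ(1–40) peptide forms, with unmodified monomer at 0.1 to 1 μM. Cells were lysed in tris/2% SDS/10 mM DTT buffer and spun 12,000 rpm for 20 min at 4°C. Tight junction proteins were measured by Western blot densitometry, n = 3 […] per concentration.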

[1] = cited from earlier work

In the case of O=C([O-])CN(CCN(CC(=O)[O-])CC(=O)O)CCN(CC(=O)[O-])CC(=O)O.[Gd+3] [Gd-DTPA, gadolinium–diethylenetriamine pentaacetic acid], the “extravasation of MRI contrast agent after claudin-5 and occludin cosuppression” value (blood-brain barrier) is reported as “increased extravasation”.

For “Aβ(1–40): unmodified Aβ(1–40) monomer isolated by size exclusion chromatography”, the “levels of claudin-5 and occludin protein” value (claudin-5 and occludin) was “dose-dependent decrease”.

In the case of “Aβ(1–40)DiY: dityrosine cross-linked dimer prepared by oxidative cross-linking of Aβ(1–40)”, the “levels of claudin-5 and occludin protein” value (claudin-5 and occludin) is reported as “down-regulated”.

In the case of Aβ(1–40)F19P, the “levels of claudin-5 and occludin protein” value (claudin-5 and occludin) is listed as “down-regulated” and the propensity for aggregation [1] is listed as “little or no propensity for aggregation”.
